{"source": "ChEMBL document CHEMBL1145465", "about": "“PhoU is a persistence switch involved in persister formation and tolerance to multiple antibiotics and stresses in Escherichia coli” (2007)", "format_in_all_cases": "functional", "key": {"Escherichia coli [1]": {"system": "Escherichia coli", "assay": "Antibacterial activity against Escherichia coli K12 containing PhoU mutant assessed as cell count in stationary phase at 3 ug/ml after 3 days", "method_in_brief": "(§1)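 Log-phase or stationary-phase cultures were exposed to ampicillin (100 μg/ml) or norfloxacin (3 μg/ml) in MOPS minimal medium, pH 5.0, at 37°C without shaking, for 5 h to 10 days. Aliquots were saline-washed and plated on LB for CFU/ml.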"}, "Escherichia coli [2]": {"system": "Escherichia coli", "assay": "Antibacterial activity against Escherichia coli K12 containing deletion deltaphoU mutant assessed as cell count in stationary phase at 3 ug/ml after 10 days", "method_in_brief": "(§2)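 Log-phase or stationary-phase cultures of the ΔphoU deletion mutant (Datsenko–Wanner construction) were exposed to norfloxacin 3 μg/ml in MOPS minimal medium, pH 5.0, at 37°C without shaking, for up to 10 days. Sampled aliquots were washed in saline and plated on LB agar for CFU/ml.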"}, "Escherichia coli [3]": {"system": "Escherichia coli", "assay": "Antibacterial activity against Escherichia coli K12 mutant JHU313 containing plasmid PhoU at 4 ug/ml after 48 hrs by disc diffusion method", "method_in_brief": "(§3)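 Kirby-Bauer disc assay: log-phase LB culture was spread on LB agar for confluent growth. 7-mm nitrocellulose discs were soaked in antibiotic at the listed concentration and placed on the agar. After 48 h at 37°C, the diameter of the inhibition zone was measured in mm.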"}, "Escherichia coli [4]": {"system": "Escherichia coli", "assay": "Antibacterial activity against Escherichia coli K12 PhoU wild type W3110 assessed as cell count in stationary phase at 3 ug/ml after 3 days", "method_in_brief": "as §1"}, "Escherichia coli [5]": {"system": "Escherichia coli", "assay": "Antibacterial activity against Escherichia coli K12 containing PhoU mutant assessed as cell count in log phase at 3 ug/ml after 1 day", "method_in_brief": "as §1"}, "Escherichia coli [6]": {"system": "Escherichia coli", "assay": "Antibacterial activity against Escherichia coli K12 mutant JHU313 at 0.5 ug/ml after 48 hrs by disc diffusion method", "method_in_brief": "as §3"}, "Escherichia coli [7]": {"system": "Escherichia coli", "assay": "Antibacterial activity against Escherichia coli K12 containing PhoU mutant assessed as cell count in stationary phase at 3 ug/ml after 1 day", "method_in_brief": "as §1"}, "Escherichia coli [8]": {"system": "Escherichia coli", "assay": "Antibacterial activity against Escherichia coli K12 PhoU wild type W3110 assessed as cell count in log phase at 3 ug/ml after 1 week", "method_in_brief": "as §1"}, "Escherichia coli [9]": {"system": "Escherichia coli", "assay": "Antibacterial activity against Escherichia coli K12 mutant JHU313 at 0.1 ug/ml after 48 hrs by disc diffusion method", "method_in_brief": "as §3"}, "Escherichia coli [10]": {"system": "Escherichia coli", "assay": "Antibacterial activity against Escherichia coli K12 mutant JHU313 containing plasmid vector at 0.5 ug/ml after 48 hrs by disc diffusion method", "method_in_brief": "as §3"}, "Escherichia coli [11]": {"system": "Escherichia coli", "assay": "Antibacterial activity against Escherichia coli K12 mutant JHU313 at 4 ug/ml after 48 hrs by disc diffusion method", "method_in_brief": "as §3"}, "Escherichia coli [12]": {"system": "Escherichia coli", "assay": "Antibacterial activity against Escherichia coli K12 PhoU wild type W3110 assessed as cell count in log phase at 3 ug/ml after 10 days", "method_in_brief": "as §1"}, "Escherichia coli [13]": {"system": "Escherichia coli", "assay": "Antibacterial activity against Escherichia coli K12 containing deletion deltaphoU mutant assessed as cell count in stationary phase at 3 ug/ml after 1 day", "method_in_brief": "as §2"}, "Escherichia coli [14]": {"system": "Escherichia coli", "assay": "Antibacterial activity against Escherichia coli K12 containing PhoU mutant assessed as cell count in stationary phase at 3 ug/ml after 5 hrs", "method_in_brief": "as §1"}, "Escherichia coli [15]": {"system": "Escherichia coli", "assay": "Antibacterial activity against Escherichia coli K12 containing deletion deltaphoU mutant assessed as cell count in stationary phase at 3 ug/ml after 5 days", "method_in_brief": "as §2"}, "Escherichia coli [16]": {"system": "Escherichia coli", "assay": "Antibacterial activity against Escherichia coli K12 PhoU wild type W3110 at 100 ug/ml after 48 hrs by disc diffusion method", "method_in_brief": "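Kirby-Bauer disc assay. Log-phase LB culture (10⁸ bacteria) was spread for confluent growth on LB agar. 7 mm nitrocellulose discs soaked in antibiotic at the listed concentrations were laid on the agar. Inhibition zone diameter (mm) was measured after 48 h at 37°C.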"}, "Escherichia coli [17]": {"system": "Escherichia coli", "assay": "Antibacterial activity against Escherichia coli K12 PhoU wild type W3110 assessed as cell count in stationary phase at 100 ug/ml after 5 days", "method_in_brief": "(§4)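 Log-phase or stationary-phase cultures exposed to ampicillin 100 μg/ml in MOPS minimal medium (pH 5.0) at 37°C without shaking, for 5 h up to 10 days. Aliquots were taken at each time point, washed in saline and plated on LB plates for viable CFU/ml.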"}, "Escherichia coli [18]": {"system": "Escherichia coli", "assay": "Antibacterial activity against Escherichia coli K12 PhoU wild type W3110 assessed as cell count in stationary phase at 100 ug/ml after 5 hrs", "method_in_brief": "as §4"}, "Escherichia coli [19]": {"system": "Escherichia coli", "assay": "Antibacterial activity against Escherichia coli K12 PhoU wild type W3110 assessed as cell count in stationary phase at 100 ug/ml after 3 days", "method_in_brief": "as §1"}, "Escherichia coli [20]": {"system": "Escherichia coli", "assay": "Antibacterial activity against Escherichia coli K12 mutant JHU313 containing plasmid PhoU at 6 ug/ml after 48 hrs by disc diffusion method", "method_in_brief": "as §3"}, "Escherichia coli [21]": {"system": "Escherichia coli", "assay": "Antibacterial activity against Escherichia coli K12 containing deletion deltaphoU mutant assessed as cell count in stationary phase at 100 ug/ml after 5 hrs", "method_in_brief": "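Wild-type W3110-derived deletion mutants were made by the Datsenko–Wanner method. Log-phase or stationary-phase cultures were exposed to ampicillin 100 μg/ml in MOPS minimal medium at pH 5.0, at 37°C without shaking. Aliquots were taken at set times, washed in saline and plated on LB for viable CFU/ml.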"}, "Escherichia coli [22]": {"system": "Escherichia coli", "assay": "Antibacterial activity against Escherichia coli K12 containing deletion deltaphoBR mutant assessed as cell count in stationary phase at 100 ug/ml after 5 hrs", "method_in_brief": "(§5)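 Deletion mutants were made by the Datsenko–Wanner method. Log-phase or stationary-phase cultures were exposed to ampicillin at 100 μg/ml. CFU/ml was determined at the start and after 5, 24 and 72 h of exposure.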"}, "Escherichia coli [23]": {"system": "Escherichia coli", "assay": "Antibacterial activity against Escherichia coli K12 PhoU wild type W3110 assessed as cell count in stationary phase at 100 ug/ml after 10 days", "method_in_brief": "as §4"}, "Escherichia coli [24]": {"system": "Escherichia coli", "assay": "Antibacterial activity against Escherichia coli K12 PhoU wild type W3110 assessed as cell count at 100 ug/ml"}, "Escherichia coli [25]": {"system": "Escherichia coli", "assay": "Antibacterial activity against Escherichia coli K12 containing deletion deltahipA mutant assessed as cell count in log phase at 100 ug/ml after 24 hrs", "method_in_brief": "as §5"}, "Escherichia coli [26]": {"system": "Escherichia coli", "assay": "Antibacterial activity against Escherichia coli K12 mutant JHU313 containing plasmid PhoU at 100 ug/ml after 48 hrs by disc diffusion method", "method_in_brief": "as §3"}, "Escherichia coli [27]": {"system": "Escherichia coli", "assay": "Antibacterial activity against Escherichia coli K12 mutant JHU313 containing plasmid PhoU at 25 ug/ml after 48 hrs by disc diffusion method", "method_in_brief": "as §3"}, "Escherichia coli [28]": {"system": "Escherichia coli", "assay": "Antibacterial activity against Escherichia coli K12 mutant JHU313 at 6 ug/ml after 48 hrs by disc diffusion method", "method_in_brief": "as §3"}, "Escherichia coli [29]": {"system": "Escherichia coli", "assay": "Antibacterial activity against Escherichia coli K12 mutant JHU313 containing plasmid vector at 6 ug/ml after 48 hrs by disc diffusion method", "method_in_brief": "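Kirby-Bauer paper-disc assay: log-phase E. coli (10⁸ bacteria) grown in LB broth, spread on LB agar for confluent growth; 7 mm nitrocellulose discs soaked with antibiotic solution at the listed concentration (μg/ml) placed on surface; incubated 37°C for 48 h; diameter of growth-inhibition zone measured in mm. Strain is the phoU transposon mutant transformed by electroporation with empty vector control.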"}, "Escherichia coli [30]": {"system": "Escherichia coli", "assay": "Antibacterial activity against Escherichia coli K12 PhoU wild type W3110 assessed as cell count in log phase at 100 ug/ml after 10 days", "method_in_brief": "as §1"}, "Escherichia coli [31]": {"system": "Escherichia coli", "assay": "Antibacterial activity against Escherichia coli K12 containing deletion deltaphoB mutant assessed as cell count in stationary phase at 100 ug/ml after 5 hrs", "method_in_brief": "as §5"}}, "data": [{"smiles": "CCn1cc(C(=O)O)c(=O)c2cc(F)c(N3CCNCC3)cc21", "note": "[NORFLOXACIN]", "values": [{"measurement": "CFU", "setting": "Escherichia coli [1]", "value": "2 10^5/ml"}, {"measurement": "CFU", "setting": "Escherichia coli [2]", "value": 0, "unit": "mL⁻¹"}, {"measurement": "inhibition zone (IZ)", "setting": "Escherichia coli [3]", "value": 36, "unit": "mm"}, {"measurement": "CFU", "setting": "Escherichia coli [4]", "value": "1 10^8/ml"}, {"measurement": "CFU", "setting": "Escherichia coli [5]", "value": "4 10^5/ml"}, {"measurement": "inhibition zone (IZ)", "setting": "Escherichia coli [6]", "value": 30, "unit": "mm"}, {"measurement": "CFU", "setting": "Escherichia coli [7]", "value": "4.5 10^7/ml"}, {"measurement": "CFU", "setting": "Escherichia coli [8]", "value": 0, "unit": "mL⁻¹"}, {"measurement": "inhibition zone (IZ)", "setting": "Escherichia coli [9]", "value": 28, "unit": "mm"}, {"measurement": "inhibition zone (IZ)", "setting": "Escherichia coli [10]", "value": 35, "unit": "mm"}, {"measurement": "inhibition zone (IZ)", "setting": "Escherichia coli [11]", "value": 37, "unit": "mm"}, {"measurement": "CFU", "setting": "Escherichia coli [12]", "value": 0, "unit": "mL⁻¹"}, {"measurement": "CFU", "setting": "Escherichia coli [13]", "value": "2 10^8/ml"}, {"measurement": "CFU", "setting": "Escherichia coli [14]", "value": "3 10^8/ml"}, {"measurement": "CFU", "setting": "Escherichia coli [15]", "value": 0, "unit": "mL⁻¹"}]}, {"smiles": "CC1(C)S[C@@H]2[C@H](NC(=O)[C@H](N)c3ccccc3)C(=O)N2[C@H]1C(=O)O", "note": "[AMPICILLIN]", "values": [{"measurement": "inhibition zone (IZ)", "setting": "Escherichia coli [16]", "value": 35, "unit": "mm"}, {"measurement": "CFU", "setting": "Escherichia coli [17]", "value": "3 10^7/ml"}, {"measurement": "CFU", "setting": "Escherichia coli [18]", "value": "5 10^9/ml"}, {"measurement": "CFU", "setting": "Escherichia coli [19]", "value": "1 10^8/ml"}, {"measurement": "inhibition zone (IZ)", "setting": "Escherichia coli [20]", "value": 32, "unit": "mm"}, {"measurement": "CFU", "setting": "Escherichia coli [21]", "value": "2 10^8/ml"}, {"measurement": "CFU", "setting": "Escherichia coli [22]", "value": "3 10^9/ml"}, {"measurement": "CFU", "setting": "Escherichia coli [23]", "value": "2 10^5/ml"}, {"measurement": "CFU", "setting": "Escherichia coli [24]", "value": "5 10^7/ml"}, {"measurement": "CFU", "setting": "Escherichia coli [25]", "value": "1 10^3/ml"}, {"measurement": "inhibition zone (IZ)", "setting": "Escherichia coli [26]", "value": 40, "unit": "mm"}, {"measurement": "inhibition zone (IZ)", "setting": "Escherichia coli [27]", "value": 36, "unit": "mm"}, {"measurement": "inhibition zone (IZ)", "setting": "Escherichia coli [28]", "value": 30, "unit": "mm"}, {"measurement": "inhibition zone (IZ)", "setting": "Escherichia coli [29]", "value": 34, "unit": "mm"}, {"measurement": "CFU", "setting": "Escherichia coli [30]", "value": 0, "unit": "mL⁻¹"}, {"measurement": "CFU", "setting": "Escherichia coli [31]", "value": "4 10^9/ml"}]}]}
